Calls of active or inactive are those of the source. The rule behind the calls is not given here.
Columns and labels:
Plasma = assay: AUC in rat plasma at 1 mg/kg, iv and 10 mg/kg, po; format: ADME, organism-based; conditions: in vivo
[1] = target: Metabotropic glutamate receptor 7 (Homo sapiens, UniProt Q14831); assay: Positive allosteric modulation at mGluR7 (unknown origin)
[2] = target: Metabotropic glutamate receptor 5 (Rattus norvegicus) (UniProt P31424); assay: Positive allosteric modulation at rat mGluR5 expressed in HEK293 cells assessed as amplitude of response at 30 uM by calcium mobilization assay relative to glutamate; format: functional, cell-based
Method in brief: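 HEK293 cells stably expressing rat mGlu5 were used in a calcium mobilization assay. Test compound was given at 30 µM, and response amplitude is expressed as percent of the maximal response to 100 µM glutamate. Values are the average of three or more independent determinations.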

Rattus norvegicus [3] = assay: Antipsychotic activity in rat assessed as reversal of amphetamine-induced hyperlocomotion at 3 mg/kg, po; format: functional, organism-based; design: dose 3 mg/kg
Method in brief: (§1)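 Rats dosed orally; reversal of amphetamine-induced hyperlocomotion scored as % reversal of amphetamine effect, across an oral dose range up to 100 mg/kg; terminal unbound brain concentrations calculated at the doses tested.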

Rattus norvegicus [4] = assay: Toxicity in rat assessed as pro-convulsive behavior up to 120 mg/kg, po by modified Irwin neurological test battery method; format: organism-based; design: dose 120 mg/kg, route oral; conditions: in vivo
Canis familiaris = assay: Toxicity in dog assessed as dizziness at 0.5 mg/ml, iv; format: organism-based, Canis lupus familiaris; conditions: in vivo
[5] = target: Metabotropic glutamate receptor 5 (Rattus norvegicus, UniProt P31424); assay: Positive allosteric modulation at rat mGluR5 expressed in HEK293 cells by calcium mobilization assay; format: functional, cell-based
Method in brief: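 HEK293 cells stably expressing rat mGlu5 were run in a 'triple add' calcium mobilization assay that detects agonism, PAM and NAM activity together. Response amplitude was expressed as % of the maximal response to 100 µM glutamate. Values are the mean of three or more independent determinations.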

Cytochrome P450 1A2 = target: T1, Cytochrome P450 1A2 (Homo sapiens, UniProt P05177); assay: Inhibition of human CYP1A2; format: ADME
T1 sequence (P05177 whole entry): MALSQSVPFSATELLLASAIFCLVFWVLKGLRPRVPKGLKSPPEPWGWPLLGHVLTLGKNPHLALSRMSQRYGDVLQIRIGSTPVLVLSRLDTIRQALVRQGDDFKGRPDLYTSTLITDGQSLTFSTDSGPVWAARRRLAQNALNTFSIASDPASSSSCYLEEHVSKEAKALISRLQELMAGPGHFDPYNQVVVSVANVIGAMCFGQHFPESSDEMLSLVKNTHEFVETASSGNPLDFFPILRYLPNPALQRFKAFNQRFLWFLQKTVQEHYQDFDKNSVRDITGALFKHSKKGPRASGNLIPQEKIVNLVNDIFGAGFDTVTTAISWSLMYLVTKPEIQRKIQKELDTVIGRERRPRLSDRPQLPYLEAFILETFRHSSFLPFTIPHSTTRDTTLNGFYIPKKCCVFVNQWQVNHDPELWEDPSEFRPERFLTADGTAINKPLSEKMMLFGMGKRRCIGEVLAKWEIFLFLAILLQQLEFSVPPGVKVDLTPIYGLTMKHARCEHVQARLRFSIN
Method in brief: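 Cocktail assay in human liver microsomes with known probe substrates for CYP 2C9, 2D6, 3A4 and 1A2; IC50 determined.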

[6] = target: Metabotropic glutamate receptor 8 (Homo sapiens, UniProt O00222); assay: Positive allosteric modulation at mGluR8 (unknown origin)
Sequence of Metabotropic glutamate receptor 8 (O00222 whole entry): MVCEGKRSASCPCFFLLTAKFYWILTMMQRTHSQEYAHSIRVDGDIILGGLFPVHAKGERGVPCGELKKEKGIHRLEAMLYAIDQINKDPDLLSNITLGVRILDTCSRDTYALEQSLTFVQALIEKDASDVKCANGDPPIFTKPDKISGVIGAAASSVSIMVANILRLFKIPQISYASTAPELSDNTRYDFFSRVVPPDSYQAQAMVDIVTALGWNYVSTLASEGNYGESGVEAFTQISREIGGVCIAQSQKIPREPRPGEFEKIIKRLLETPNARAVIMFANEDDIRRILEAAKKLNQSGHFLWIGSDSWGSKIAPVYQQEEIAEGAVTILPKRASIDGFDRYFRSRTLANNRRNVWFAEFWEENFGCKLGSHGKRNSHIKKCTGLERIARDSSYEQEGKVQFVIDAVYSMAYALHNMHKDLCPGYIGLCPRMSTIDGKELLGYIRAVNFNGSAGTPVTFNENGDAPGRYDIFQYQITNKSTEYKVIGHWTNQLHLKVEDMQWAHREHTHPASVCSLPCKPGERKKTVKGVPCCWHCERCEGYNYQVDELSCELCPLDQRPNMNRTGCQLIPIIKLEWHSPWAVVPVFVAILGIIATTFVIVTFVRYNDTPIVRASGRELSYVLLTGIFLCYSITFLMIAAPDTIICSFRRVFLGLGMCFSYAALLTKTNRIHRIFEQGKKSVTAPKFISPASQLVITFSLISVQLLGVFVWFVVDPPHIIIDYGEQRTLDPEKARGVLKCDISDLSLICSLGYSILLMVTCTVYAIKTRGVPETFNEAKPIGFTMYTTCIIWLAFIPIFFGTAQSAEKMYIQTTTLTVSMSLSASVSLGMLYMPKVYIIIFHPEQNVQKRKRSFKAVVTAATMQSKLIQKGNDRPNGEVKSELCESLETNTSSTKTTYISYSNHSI

Rattus norvegicus [7] = assay: Volume of distribution at steady state in rat at 1 mg/kg, iv and 10 mg/kg, po; format: ADME, organism-based; conditions: in vivo
Method in brief: (§2)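 Rat PK: compound formulated at 1 mg/mL in 20% HP-β-CD and given at 1 mg/kg IV and 10 mg/kg PO.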

[8] = Drug metabolism in rat liver microsomes assessed as compound metabolized at 1 uM after 15 mins; format: ADME; conditions: read-out: Drug metabolism
Method in brief: (§3)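 Test compound at 1 µM was incubated for 15 min with liver microsomes (human for HLM, rat for RLM). Read-out was % of compound metabolized.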

[9] = Plasma protein binding in rat; format: ADME, cell-free
[10] = target: Metabotropic glutamate receptor 3 (Homo sapiens, UniProt Q14832); assay: Negative allosteric modulation at mGluR3 (unknown origin)
[11] = target: Metabotropic glutamate receptor 5 (Homo sapiens) (UniProt P41594); assay: Agonist activity at mGluR5 (unknown origin) at 30 uM
Sequence of Metabotropic glutamate receptor 5 (Homo sapiens) (P41594 21-1212 limits assumed): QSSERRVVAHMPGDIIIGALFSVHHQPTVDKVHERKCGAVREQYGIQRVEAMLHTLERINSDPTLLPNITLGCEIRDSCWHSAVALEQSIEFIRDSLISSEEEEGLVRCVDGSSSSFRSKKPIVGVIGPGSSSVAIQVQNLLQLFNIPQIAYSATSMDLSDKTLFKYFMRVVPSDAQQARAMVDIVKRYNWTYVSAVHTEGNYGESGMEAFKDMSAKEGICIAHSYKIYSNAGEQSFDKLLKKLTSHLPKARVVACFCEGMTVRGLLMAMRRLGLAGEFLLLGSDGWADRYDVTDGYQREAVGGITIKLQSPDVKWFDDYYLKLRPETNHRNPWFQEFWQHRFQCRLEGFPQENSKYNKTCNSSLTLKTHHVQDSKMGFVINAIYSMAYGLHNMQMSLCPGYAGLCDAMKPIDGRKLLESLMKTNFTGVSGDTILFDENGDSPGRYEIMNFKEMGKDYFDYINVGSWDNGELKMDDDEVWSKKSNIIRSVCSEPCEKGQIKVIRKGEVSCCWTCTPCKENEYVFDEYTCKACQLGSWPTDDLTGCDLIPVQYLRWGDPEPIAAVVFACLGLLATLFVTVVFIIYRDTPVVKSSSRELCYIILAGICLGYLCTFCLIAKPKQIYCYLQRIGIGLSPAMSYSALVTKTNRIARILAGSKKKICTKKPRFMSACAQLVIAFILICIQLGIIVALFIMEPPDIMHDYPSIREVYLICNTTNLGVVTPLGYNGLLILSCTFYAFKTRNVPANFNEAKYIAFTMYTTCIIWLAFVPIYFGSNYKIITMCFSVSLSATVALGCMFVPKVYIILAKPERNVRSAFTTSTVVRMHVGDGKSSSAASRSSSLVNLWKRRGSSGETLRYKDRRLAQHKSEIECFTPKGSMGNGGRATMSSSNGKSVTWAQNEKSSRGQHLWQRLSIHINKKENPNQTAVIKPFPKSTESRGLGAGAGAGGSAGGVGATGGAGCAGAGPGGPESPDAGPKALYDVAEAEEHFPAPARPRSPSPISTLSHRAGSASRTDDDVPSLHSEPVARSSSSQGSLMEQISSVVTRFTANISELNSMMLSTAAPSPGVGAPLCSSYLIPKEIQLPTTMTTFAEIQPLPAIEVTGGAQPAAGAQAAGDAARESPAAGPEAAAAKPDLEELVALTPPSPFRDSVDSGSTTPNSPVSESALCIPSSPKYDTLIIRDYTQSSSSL

Rattus norvegicus [12] = assay: Antipsychotic activity in po dosed rat assessed as reversal of amphetamine-induced hyperlocomotion; format: functional, organism-based; method in brief: as §1
Cytochrome P450 3A4 = Cytochrome P450 3A4 (Homo sapiens, UniProt P08684); assay: Inhibition of human CYP3A4; format: ADME
Method in brief: (§4)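 Cocktail assay in human liver microsomes using known probe substrates for the major CYP isoforms (2C9, 2D6, 3A4, 1A2). IC50 was determined for each isoform.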

[13] = Drug metabolism in human liver microsomes assessed as compound metabolized at 1 uM after 15 mins; format: ADME; conditions: read-out: Drug metabolism; method in brief: as §3
[14] = target: Metabotropic glutamate receptor 2 (Homo sapiens, UniProt Q14416); assay: Positive allosteric modulation at mGluR2 (unknown origin)
[15] = Fraction unbound in rat brain at 1 mg/kg, iv and 10 mg/kg, po; format: ADME, organism-based
[16] = Cmax in rat brain at 1 mg/kg, iv and 10 mg/kg, po; format: ADME, organism-based
Cytochrome P450 2D6 = Cytochrome P450 2D6 (Homo sapiens, UniProt P10635); assay: Inhibition of human CYP2D6; format: ADME; method in brief: as §4
Sequence of Cytochrome P450 2D6 (P10635 whole entry): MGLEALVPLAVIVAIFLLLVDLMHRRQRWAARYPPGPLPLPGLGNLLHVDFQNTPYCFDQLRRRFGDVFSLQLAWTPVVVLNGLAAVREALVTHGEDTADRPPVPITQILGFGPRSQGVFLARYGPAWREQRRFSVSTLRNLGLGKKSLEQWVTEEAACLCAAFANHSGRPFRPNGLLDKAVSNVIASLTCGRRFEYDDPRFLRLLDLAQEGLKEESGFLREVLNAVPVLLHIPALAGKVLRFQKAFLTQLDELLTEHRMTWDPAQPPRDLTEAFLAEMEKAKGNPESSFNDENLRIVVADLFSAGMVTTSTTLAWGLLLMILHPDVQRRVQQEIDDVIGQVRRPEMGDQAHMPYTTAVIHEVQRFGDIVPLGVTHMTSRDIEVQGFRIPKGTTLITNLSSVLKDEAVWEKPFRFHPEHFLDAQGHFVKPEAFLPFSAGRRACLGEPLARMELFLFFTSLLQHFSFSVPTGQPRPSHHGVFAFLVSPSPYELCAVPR

[17] = target: Metabotropic glutamate receptor 1 (Homo sapiens, UniProt Q13255); assay: Positive allosteric modulation at mGluR1 (unknown origin)
[18] = Terminal half-life in rat at 1 mg/kg, iv and 10 mg/kg, po; format: ADME, organism-based; conditions: in vivo, read-out: beta t1/2 (converted); method in brief: as §2
[19] = Ratio of AUC in brain to plasma of rat at 1 mg/kg, iv and 10 mg/kg, po; format: ADME, organism-based
Rattus norvegicus [20] = assay: Antipsychotic activity in rat assessed as reversal of amphetamine-induced hyperlocomotion at 56.6 mg/kg, po; format: functional
Method in brief: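 Rats were dosed orally and scored for reversal of amphetamine-induced hyperlocomotion, a model of antipsychotic activity. Doses tested went up to 100 mg/kg. Terminal unbound brain concentrations were calculated at the tested doses.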

[21] = target: Metabotropic glutamate receptor 4 (Homo sapiens, UniProt Q14833); assay: Positive allosteric modulation at mGluR4 (unknown origin)
Sequence of Metabotropic glutamate receptor 4 (Q14833 whole entry): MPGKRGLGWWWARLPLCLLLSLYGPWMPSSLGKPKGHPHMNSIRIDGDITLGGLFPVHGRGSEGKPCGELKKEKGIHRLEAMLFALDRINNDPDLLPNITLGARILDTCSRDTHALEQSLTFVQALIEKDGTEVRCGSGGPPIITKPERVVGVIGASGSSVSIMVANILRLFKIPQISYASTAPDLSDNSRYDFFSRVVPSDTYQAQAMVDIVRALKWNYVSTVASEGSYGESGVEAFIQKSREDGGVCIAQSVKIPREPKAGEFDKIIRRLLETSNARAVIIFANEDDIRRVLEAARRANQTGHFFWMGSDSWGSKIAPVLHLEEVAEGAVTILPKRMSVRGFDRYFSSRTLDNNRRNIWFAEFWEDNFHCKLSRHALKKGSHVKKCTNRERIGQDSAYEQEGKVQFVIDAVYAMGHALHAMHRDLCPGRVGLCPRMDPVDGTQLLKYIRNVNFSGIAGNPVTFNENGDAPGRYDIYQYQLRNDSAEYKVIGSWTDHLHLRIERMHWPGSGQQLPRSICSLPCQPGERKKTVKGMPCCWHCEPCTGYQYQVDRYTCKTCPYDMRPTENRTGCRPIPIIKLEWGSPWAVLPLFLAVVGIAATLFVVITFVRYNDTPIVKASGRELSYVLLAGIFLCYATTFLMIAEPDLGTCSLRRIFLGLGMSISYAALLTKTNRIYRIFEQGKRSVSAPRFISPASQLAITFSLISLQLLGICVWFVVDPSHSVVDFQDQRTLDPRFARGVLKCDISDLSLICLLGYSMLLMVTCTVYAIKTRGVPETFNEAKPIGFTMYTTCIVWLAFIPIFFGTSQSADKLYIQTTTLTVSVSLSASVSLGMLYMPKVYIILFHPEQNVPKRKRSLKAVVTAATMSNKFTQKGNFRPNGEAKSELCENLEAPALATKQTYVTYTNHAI

[22] = Plasma protein binding in human; format: ADME, cell-free
Cytochrome P450 2C9 = Cytochrome P450 2C9 (Homo sapiens, UniProt P11712); assay: Inhibition of human CYP2C9; format: ADME; method in brief: as §4
Sequence of Cytochrome P450 2C9 (P11712 whole entry): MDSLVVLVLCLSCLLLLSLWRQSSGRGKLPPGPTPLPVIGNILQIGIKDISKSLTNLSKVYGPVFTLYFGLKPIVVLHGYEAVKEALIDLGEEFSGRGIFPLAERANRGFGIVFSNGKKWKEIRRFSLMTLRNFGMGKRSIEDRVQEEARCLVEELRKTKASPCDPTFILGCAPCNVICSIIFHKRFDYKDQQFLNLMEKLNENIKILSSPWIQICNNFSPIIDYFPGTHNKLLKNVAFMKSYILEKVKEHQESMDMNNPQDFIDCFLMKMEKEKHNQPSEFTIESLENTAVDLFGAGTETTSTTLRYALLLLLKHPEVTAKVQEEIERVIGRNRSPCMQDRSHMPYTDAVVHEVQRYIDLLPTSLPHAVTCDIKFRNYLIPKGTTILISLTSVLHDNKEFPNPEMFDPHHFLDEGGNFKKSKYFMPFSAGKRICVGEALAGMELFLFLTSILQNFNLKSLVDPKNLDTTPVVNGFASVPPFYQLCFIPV

[23] = target: Metabotropic glutamate receptor 6 (Homo sapiens, UniProt O15303); assay: Positive allosteric modulation at mGluR6 (unknown origin)
Sequence of Metabotropic glutamate receptor 6 (O15303 whole entry): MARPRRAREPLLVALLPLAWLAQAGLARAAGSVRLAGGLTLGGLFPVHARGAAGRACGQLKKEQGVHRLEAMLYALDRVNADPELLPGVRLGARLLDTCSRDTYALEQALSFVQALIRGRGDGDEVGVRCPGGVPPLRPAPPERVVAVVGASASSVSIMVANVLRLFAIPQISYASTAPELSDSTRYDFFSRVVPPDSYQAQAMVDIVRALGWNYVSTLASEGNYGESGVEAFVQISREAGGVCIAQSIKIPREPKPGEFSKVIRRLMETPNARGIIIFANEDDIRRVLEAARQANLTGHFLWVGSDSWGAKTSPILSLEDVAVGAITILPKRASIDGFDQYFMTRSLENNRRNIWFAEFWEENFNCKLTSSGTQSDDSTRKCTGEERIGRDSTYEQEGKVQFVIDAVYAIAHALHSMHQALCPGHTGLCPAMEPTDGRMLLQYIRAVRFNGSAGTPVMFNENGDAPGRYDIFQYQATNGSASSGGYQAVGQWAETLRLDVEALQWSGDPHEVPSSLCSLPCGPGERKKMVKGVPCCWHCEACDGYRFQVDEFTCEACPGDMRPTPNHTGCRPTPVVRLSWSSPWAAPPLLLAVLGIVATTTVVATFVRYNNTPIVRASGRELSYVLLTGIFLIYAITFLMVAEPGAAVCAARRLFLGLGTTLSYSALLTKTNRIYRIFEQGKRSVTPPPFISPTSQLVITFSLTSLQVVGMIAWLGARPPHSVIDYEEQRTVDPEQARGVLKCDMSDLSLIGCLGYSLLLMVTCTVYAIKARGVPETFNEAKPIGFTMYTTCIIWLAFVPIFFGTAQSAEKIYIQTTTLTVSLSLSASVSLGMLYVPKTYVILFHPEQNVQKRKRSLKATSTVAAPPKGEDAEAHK

Rattus norvegicus [24] = assay: Antipsychotic activity in rat assessed as reversal of amphetamine-induced hyperlocomotion at 100 mg/kg, po; format: functional; method in brief: as §1

**Q.** With `O=C1N(c2ccc(F)cc2)CCc2nc(COc3ccccc3)cn21` as the compound, how does the AUC (Plasma) read?
**A.** 7.2 µM·h

**Q.** And the EC50 [1]?
**A.** > 10 µM

**Q.** And the Emax [2]?
**A.** 70%

**Q.** And the Activity (Rattus norvegicus [3])?
**A.** Active

**Q.** What about the Activity (Rattus norvegicus [4]) of the same compound?
**A.** Toxic

**Q.** What about the Activity (Canis familiaris) of the same compound?
**A.** Toxic

**Q.** And the EC50 [5]?
**A.** 0.086 µM

**Q.** And the IC50 (Cytochrome P450 1A2)?
**A.** > 20 µM

**Q.** And the EC50 [6]?
**A.** > 10 µM

**Q.** And the Vdss (Rattus norvegicus [7])?
**A.** 1.4 L/kg

**Q.** And the metabolised at 0.25 h, 1 µM [8]?
**A.** 19%

**Q.** What about the PPB [9] of the same compound?
**A.** 88.1%

**Q.** What about the IC50 [10] of the same compound?
**A.** 0.29 µM

**Q.** What about the Activity [11] of the same compound?
**A.** inactive

**Q.** And the Activity (Rattus norvegicus [12])?
**A.** Dose-dependent effect

**Q.** And the IC50 (Cytochrome P450 3A4)?
**A.** > 20 µM

**Q.** And the metabolised at 0.25 h, 1 µM [13]?
**A.** 18%

**Q.** And the EC50 [14]?
**A.** > 10 µM

**Q.** And the fraction unbound [15]?
**A.** 0.062

**Q.** What about the Cmax [16] of the same compound?
**A.** 6.05 µM

**Q.** What about the IC50 (Cytochrome P450 2D6) of the same compound?
**A.** > 20 µM

**Q.** What about the EC50 [17] of the same compound?
**A.** > 10 µM

**Q.** And the half-life [18]?
**A.** 55.8 min

**Q.** What about the Kp [19] of the same compound?
**A.** 1.8

**Q.** And the Activity (Rattus norvegicus [20])?
**A.** 50%

**Q.** What about the EC50 [21] of the same compound?
**A.** > 10 µM

**Q.** And the PPB [22]?
**A.** 90.3%

**Q.** And the IC50 (Cytochrome P450 2C9)?
**A.** > 20 µM

**Q.** What about the EC50 [23] of the same compound?
**A.** > 10 µM

**Q.** And the Activity (Rattus norvegicus [24])?
**A.** 50%
